Experimental data from ChEMBL document CHEMBL3045504, “Activity of 1,4-benzoquinones against formosan subterranean termites (Coptotermes formosanus)” (2008).

Columns and labels:
Type in all cases: functional
Coptotermes formosanus [1] = experiment: Termiticidal activity against Coptotermes formosanus placed on 0.001 % wt/wt compound treated filter paper assessed as termite mortality measured 13 days post compound exposure
In short: (§1)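 Treated filter paper disks moistened with 100 µL water; 20 C. formosanus workers (third instar or greater) plus 1 soldier per dish from field colonies kept on spruce, ca. 100% RH, 26.6 °C. Daily mortality scored for 3 weeks; cumulative percent mortality from four replicates, each a different colony; water-only controls; ANOVA, protected Fisher LSD (P < 0.05) after arcsine square-root transform.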

Coptotermes formosanus [2] = experiment: Termiticidal activity against Coptotermes formosanus placed on 0.1 % wt/wt compound treated filter paper assessed as termite mortality measured 6 days post compound exposure; in short: as §1
Coptotermes formosanus [3] = experiment: Termiticidal activity against Coptotermes formosanus placed on 0.5 % wt/wt compound treated filter paper assessed as termite mortality measured 13 days post compound exposure; in short: as §1
Coptotermes formosanus [4] = experiment: Termiticidal activity against Coptotermes formosanus placed on 0.01 % wt/wt compound treated filter paper assessed as termite mortality measured 17 days post compound exposure; in short: as §1
Coptotermes formosanus [5] = experiment: Termiticidal activity against Coptotermes formosanus placed on 0.1 % wt/wt compound treated filter paper assessed as termite mortality measured 17 days post compound exposure; in short: as §1
Coptotermes formosanus [6] = experiment: Termiticidal activity against Coptotermes formosanus placed on 0.1 % wt/wt compound treated filter paper assessed as termite mortality measured 21 days post compound exposure; in short: as §1
Coptotermes formosanus [7] = experiment: Termiticidal activity against Coptotermes formosanus placed on 0.5 % wt/wt compound treated filter paper assessed as termite mortality measured 11 days post compound exposure; in short: as §1
Coptotermes formosanus [8] = experiment: Termiticidal activity against Coptotermes formosanus placed on 0.001 % wt/wt compound treated filter paper assessed as termite mortality measured 21 days post compound exposure; in short: as §1
Coptotermes formosanus [9] = experiment: Termiticidal activity against Coptotermes formosanus placed on 0.1 % wt/wt compound treated filter paper assessed as termite mortality measured 11 days post compound exposure; in short: as §1
Coptotermes formosanus [10] = experiment: Antifeedant activity against Coptotermes formosanus placed on 0.001 % wt/wt compound treated filter paper assessed as filter paper consumption measured 21 days post compound exposure (reference value: 23.6 +/- 13.6 mg)
Coptotermes formosanus [11] = experiment: Termiticidal activity against Coptotermes formosanus placed on 0.01 % wt/wt compound treated filter paper assessed as termite mortality measured 9 days post compound exposure; in short: as §1
Coptotermes formosanus [12] = experiment: Antifeedant activity against Coptotermes formosanus placed on 0.1 % wt/wt compound treated filter paper assessed as filter paper consumption measured 21 days post compound exposure (reference value: 23.6 +/- 13.6 mg)
Coptotermes formosanus [13] = experiment: Termiticidal activity against Coptotermes formosanus placed on 0.001 % wt/wt compound treated filter paper assessed as termite mortality measured 6 days post compound exposure; in short: as §1
Coptotermes formosanus [14] = experiment: Termiticidal activity against Coptotermes formosanus placed on 0.5 % wt/wt compound treated filter paper assessed as termite mortality measured 9 days post compound exposure; in short: as §1
Coptotermes formosanus [15] = experiment: Termiticidal activity against Coptotermes formosanus placed on 0.05 % wt/wt compound treated filter paper assessed as termite mortality measured 6 days post compound exposure; in short: as §1
Coptotermes formosanus [16] = experiment: Termiticidal activity against Coptotermes formosanus placed on 0.001 % wt/wt compound treated filter paper assessed as termite mortality measured 17 days post compound exposure; in short: as §1
Coptotermes formosanus [17] = experiment: Termiticidal activity against Coptotermes formosanus placed on 0.5 % wt/wt compound treated filter paper assessed as termite mortality measured 3 days post compound exposure; in short: as §1
Coptotermes formosanus [18] = experiment: Termiticidal activity against Coptotermes formosanus placed on 0.01 % wt/wt compound treated filter paper assessed as termite mortality measured 13 days post compound exposure; in short: as §1
Coptotermes formosanus [19] = experiment: Antifeedant activity against Coptotermes formosanus placed on 0.01 % wt/wt compound treated filter paper assessed as filter paper consumption measured 21 days post compound exposure (reference value: 23.6 +/- 13.6 mg)
Coptotermes formosanus [20] = experiment: Antifeedant activity against Coptotermes formosanus placed on 0.5 % wt/wt compound treated filter paper assessed as filter paper consumption measured 21 days post compound exposure (reference value: 23.6 +/- 13.6 mg)
Coptotermes formosanus [21] = experiment: Termiticidal activity against Coptotermes formosanus placed on 0.001 % wt/wt compound treated filter paper assessed as termite mortality measured 9 days post compound exposure; in short: as §1
Coptotermes formosanus [22] = experiment: Termiticidal activity against Coptotermes formosanus placed on 0.01 % wt/wt compound treated filter paper assessed as termite mortality measured 21 days post compound exposure; in short: as §1
Coptotermes formosanus [23] = experiment: Termiticidal activity against Coptotermes formosanus placed on 0.1 % wt/wt compound treated filter paper assessed as termite mortality measured 9 days post compound exposure; in short: as §1
Coptotermes formosanus [24] = experiment: Termiticidal activity against Coptotermes formosanus placed on 0.01 % wt/wt compound treated filter paper assessed as termite mortality measured 11 days post compound exposure; in short: as §1
Coptotermes formosanus [25] = experiment: Termiticidal activity against Coptotermes formosanus placed on 0.5 % wt/wt compound treated filter paper assessed as termite mortality measured 21 days post compound exposure; in short: as §1
Coptotermes formosanus [26] = experiment: Termiticidal activity against Coptotermes formosanus placed on 0.05 % wt/wt compound treated filter paper assessed as termite mortality measured 13 days post compound exposure; in short: as §1
Coptotermes formosanus [27] = experiment: Termiticidal activity against Coptotermes formosanus placed on 0.05 % wt/wt compound treated filter paper assessed as termite mortality measured 21 days post compound exposure; in short: as §1
Coptotermes formosanus [28] = experiment: Termiticidal activity against Coptotermes formosanus placed on 0.001 % wt/wt compound treated filter paper assessed as termite mortality measured 11 days post compound exposure; in short: as §1
Coptotermes formosanus [29] = experiment: Termiticidal activity against Coptotermes formosanus placed on 0.1 % wt/wt compound treated filter paper assessed as termite mortality measured 13 days post compound exposure; in short: as §1
Coptotermes formosanus [30] = experiment: Termiticidal activity against Coptotermes formosanus placed on 0.05 % wt/wt compound treated filter paper assessed as termite mortality measured 17 days post compound exposure; in short: as §1
Coptotermes formosanus [31] = experiment: Termiticidal activity against Coptotermes formosanus placed on 0.5 % wt/wt compound treated filter paper assessed as termite mortality measured 6 days post compound exposure; in short: as §1
Coptotermes formosanus [32] = experiment: Termiticidal activity against Coptotermes formosanus placed on 0.05 % wt/wt compound treated filter paper assessed as termite mortality measured 9 days post compound exposure; in short: as §1
Coptotermes formosanus [33] = experiment: Termiticidal activity against Coptotermes formosanus placed on 0.05 % wt/wt compound treated filter paper assessed as termite mortality measured 11 days post compound exposure; in short: as §1
Coptotermes formosanus [34] = experiment: Antifeedant activity against Coptotermes formosanus placed on 0.05 % wt/wt compound treated filter paper assessed as filter paper consumption measured 21 days post compound exposure (reference value: 23.6 +/- 13.6 mg)
Coptotermes formosanus [35] = experiment: Termiticidal activity against Coptotermes formosanus placed on 0.01 % wt/wt compound treated filter paper assessed as termite mortality measured 6 days post compound exposure; in short: as §1
Coptotermes formosanus [36] = experiment: Termiticidal activity against Coptotermes formosanus placed on 0.5 % wt/wt compound treated filter paper assessed as termite mortality measured 17 days post compound exposure; in short: as §1
Coptotermes formosanus [37] = experiment: Antifeedant activity against Coptotermes formosanus placed on 1 % wt/wt compound treated filter paper assessed as filter paper consumption measured 21 days post compound exposure (reference value: 15.9 +/- 10.4 mg)
Coptotermes formosanus [38] = experiment: Antifeedant activity against Coptotermes formosanus placed on 0.05 % wt/wt compound treated filter paper assessed as filter paper consumption measured 21 days post compound exposure (reference value: 113.2 +/- 11.9 mg)
Coptotermes formosanus [39] = experiment: Termiticidal activity against Coptotermes formosanus placed on 1 % wt/wt compound treated filter paper assessed as termite mortality measured 11 days post compound exposure
Coptotermes formosanus [40] = experiment: Antifeedant activity against Coptotermes formosanus placed on 0.1 % wt/wt compound treated filter paper assessed as filter paper consumption measured 21 days post compound exposure (reference value: 113.2 +/- 11.9 mg)
Coptotermes formosanus [41] = experiment: Antifeedant activity against Coptotermes formosanus placed on 0.001 % wt/wt compound treated filter paper assessed as filter paper consumption measured 21 days post compound exposure (reference value: 113.2 +/- 11.9 mg)
Coptotermes formosanus [42] = experiment: Antifeedant activity against Coptotermes formosanus placed on 0.01 % wt/wt compound treated filter paper assessed as filter paper consumption measured 21 days post compound exposure (reference value: 113.2 +/- 11.9 mg)
Coptotermes formosanus [43] = experiment: Antifeedant activity against Coptotermes formosanus placed on 0.5 % wt/wt compound treated filter paper assessed as filter paper consumption measured 21 days post compound exposure (reference value: 113.2 +/- 11.9 mg)
Coptotermes formosanus [44] = experiment: Termiticidal activity against Coptotermes formosanus placed on 1 % wt/wt compound treated filter paper assessed as termite mortality measured 3 days post compound exposure
Coptotermes formosanus [45] = experiment: Termiticidal activity against Coptotermes formosanus placed on 1 % wt/wt compound treated filter paper assessed as termite mortality measured 21 days post compound exposure

CC1=C(C)C(=O)C(Cl)=C(Cl)C1=O
mortality (Coptotermes formosanus [1]): 26.3% | mortality (Coptotermes formosanus [2]): 1.3% | mortality (Coptotermes formosanus [3]): 100% | mortality (Coptotermes formosanus [4]): 10% | mortality (Coptotermes formosanus [5]): 60% | mortality (Coptotermes formosanus [6]): 68.8% | mortality (Coptotermes formosanus [7]): 100% | mortality (Coptotermes formosanus [8]): 27.5% | mortality (Coptotermes formosanus [9]): 30.4% | Activity (Coptotermes formosanus [10]): 17.5 mg | mortality (Coptotermes formosanus [11]): 3.8% | Activity (Coptotermes formosanus [12]): 13.1 mg | mortality (Coptotermes formosanus [13]): 1.3% | mortality (Coptotermes formosanus [14]): 100% | mortality (Coptotermes formosanus [15]): 0% | mortality (Coptotermes formosanus [16]): 26.3% | mortality (Coptotermes formosanus [17]): 100% | mortality (Coptotermes formosanus [18]): 7.5% | Activity (Coptotermes formosanus [19]): 25 mg | Activity (Coptotermes formosanus [20]): 3.2 mg | mortality (Coptotermes formosanus [21]): 2.5% | mortality (Coptotermes formosanus [22]): 10% | mortality (Coptotermes formosanus [23]): 26.3% | mortality (Coptotermes formosanus [24]): 3.8% | mortality (Coptotermes formosanus [25]): 100% | mortality (Coptotermes formosanus [26]): 5% | mortality (Coptotermes formosanus [27]): 5% | mortality (Coptotermes formosanus [28]): 6.8% | mortality (Coptotermes formosanus [29]): 41.3% | mortality (Coptotermes formosanus [30]): 5% | mortality (Coptotermes formosanus [31]): 100% | mortality (Coptotermes formosanus [32]): 1.3% | mortality (Coptotermes formosanus [33]): 3.4% | Activity (Coptotermes formosanus [34]): 18.3 mg | mortality (Coptotermes formosanus [35]): 3.8% | mortality (Coptotermes formosanus [36]): 100%

COC1=C(OC)C(=O)C(Cl)=C(Cl)C1=O
mortality (Coptotermes formosanus [7]): 8.8% | mortality (Coptotermes formosanus [17]): 2.5% | Activity (Coptotermes formosanus [20]): 19.3 mg | mortality (Coptotermes formosanus [25]): 30%

CC1=C(Br)C(=O)C(Br)=C(Cl)C1=O
mortality (Coptotermes formosanus [7]): 22.5% | mortality (Coptotermes formosanus [17]): 2.5% | Activity (Coptotermes formosanus [20]): 26.1 mg | mortality (Coptotermes formosanus [25]): 31.3%

COC1=C(OC)C(=O)C(C)=C(C)C1=O [Aurantiogliocladin]
mortality (Coptotermes formosanus [1]): 0% | Activity (Coptotermes formosanus [37]): 0.1 mg | mortality (Coptotermes formosanus [2]): 0% | mortality (Coptotermes formosanus [3]): 0% | Activity (Coptotermes formosanus [38]): 48.6 mg | mortality (Coptotermes formosanus [4]): 0% | mortality (Coptotermes formosanus [39]): 100% | mortality (Coptotermes formosanus [5]): 0% | mortality (Coptotermes formosanus [6]): 0% | mortality (Coptotermes formosanus [7]): 0% | mortality (Coptotermes formosanus [8]): 0% | mortality (Coptotermes formosanus [9]): 0% | mortality (Coptotermes formosanus [11]): 0% | mortality (Coptotermes formosanus [13]): 0% | mortality (Coptotermes formosanus [14]): 0% | mortality (Coptotermes formosanus [15]): 0% | Activity (Coptotermes formosanus [40]): 107.7 mg | mortality (Coptotermes formosanus [16]): 0% | mortality (Coptotermes formosanus [18]): 0% | Activity (Coptotermes formosanus [41]): 136.2 mg | mortality (Coptotermes formosanus [21]): 0% | Activity (Coptotermes formosanus [42]): 86.6 mg | Activity (Coptotermes formosanus [43]): 52.4 mg | mortality (Coptotermes formosanus [22]): 1.7% | mortality (Coptotermes formosanus [23]): 0% | mortality (Coptotermes formosanus [24]): 0% | mortality (Coptotermes formosanus [44]): 100% | mortality (Coptotermes formosanus [25]): 0% | mortality (Coptotermes formosanus [26]): 0% | mortality (Coptotermes formosanus [27]): 5% | mortality (Coptotermes formosanus [28]): 0% | mortality (Coptotermes formosanus [29]): 0% | mortality (Coptotermes formosanus [30]): 0% | mortality (Coptotermes formosanus [31]): 0% | mortality (Coptotermes formosanus [32]): 0% | mortality (Coptotermes formosanus [33]): 0% | mortality (Coptotermes formosanus [35]): 0% | mortality (Coptotermes formosanus [36]): 0% | mortality (Coptotermes formosanus [45]): 100%

CCCCCCCCCCCCCC1=C(O)C(=O)C=C(O)C1=O [Rapanone]
Activity (Coptotermes formosanus [37]): 0.3 mg | mortality (Coptotermes formosanus [39]): 76.7% | mortality (Coptotermes formosanus [44]): 5% | mortality (Coptotermes formosanus [45]): 81.7%
